Experimental data as given in ChEMBL document CHEMBL3351900, “Conjugation of a nonspecific antiviral sapogenin with a specific HIV fusion inhibitor: a promising strategy for discovering new antiviral therapeutics” (J Med Chem, 2014).
Square brackets hold non-standard residues; d marks the D form. Peptide text beside a SMILES is read from it. * marks the point of attachment. X3 = C=C(C)[C@@H]1CC[C@]2(C(=O)O)CC[C@]3(C)[C@H](CC[C@@H]4[C@@]5(C)CC[C@H](OC(=O)CCc6cn(CC(=O)*)nn6)C(C)(C)[C@@H]5CC[C@]43C)[C@@H]12; X5 = C=C(C)[C@@H]1CC[C@]2(C(=O)OCc3cn(CC(=O)*)nn3)CC[C@]3(C)[C@H](CC[C@@H]4[C@@]5(C)CC[C@H](OC(C)=O)C(C)(C)[C@@H]5CC[C@]43C)[C@@H]12; X4 = C=C(C)[C@@H]1CC[C@]2(C(=O)OCc3cn(CC(=O)*)nn3)CC[C@]3(C)[C@H](CC[C@@H]4[C@@]5(C)CC[C@H](O)C(C)(C)[C@@H]5CC[C@]43C)[C@@H]12; βAla = NCCC(=O)O

How the values were obtained:
[1] = system: Human immunodeficiency virus 1; assay: Antiviral activity against HIV1 3B infected in human MT2 cells assessed as inhibition of viral p24 antigen production by ELISA; assay type: functional, organism-based; conditions: Human immunodeficiency virus 1, 3B
Outline: (§1)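 MT-2 cells (1 × 10⁴) infected with 100 TCID₅₀ virus with or without peptides at graded concentrations. Culture supernatants collected on day 4 postinfection; p24 antigen quantified by ELISA. Percent inhibition and EC₅₀ calculated; tested in triplicate, mean ± standard deviation.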

[2] = Cytotoxicity against human MT2 cells after 4 days by XTT assay; assay type: cell-based
Outline: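 MT-2 cells (5 × 10⁵/mL) mixed with equal volumes of graded conjugate concentrations and held at 37 °C for 4 days. XTT (1 mg/mL) with 0.02 μM phenazine methosulfate added for 4 h, then A450 read. CC50 calculated from the dose–response.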

[3] = system: Human immunodeficiency virus 1; assay: Antiviral activity against HIV1 BaL infected in human […] cells assessed as inhibition of viral replication; assay type: functional, organism-based; conditions: Human immunodeficiency virus 1, BaL; outline: as §1
[4] = Selectivity index, ratio of CC50 for human MT2 cells to EC50 for HIV1 3B infected in human MT2 cells; assay type: toxicity, cell-based; conditions: read-out: Ratio CC50/EC50

Row | Compound | EC50 [1] [nM] | CC50 at 96 h [2] [nM] | EC50 [3] [nM] | selectivity ratio [4]
1 | C=C(C)[C@@H]1CC[C@]2(C(=O)O)CC[C@]3(C)[C@H](CC[C@@H]4[C@@]5(C)CC[C@H](OC(=O)CCc6cn(CC(=O)NCCCC[C@H](NC(=O)CCNC(=O)[C@H](CC(C)C)NC(=O)[C@H](CC(C)C)NC(=O)[C@H](CCC(=O)O)NC(=O)[C@H](CCC(N)=O)NC(=O)[C@H](CCC(=O)O)NC(=O)[C@H](CC(N)=O)NC(=O)[C@H](CCCCN)NC(=O)[C@H](CCC(=O)O)NC(=O)[C@H](CCC(N)=O)NC(=O)[C@H](CCC(N)=O)NC(=O)[C@H](CC(N)=O)NC(=O)[C@H](CCC(N)=O)NC(=O)[C@H](CO)NC(=O)[C@H](CCC(=O)O)NC(=O)[C@H](CCC(=O)O)NC(=O)[C@@H](NC(=O)[C@H](CC(C)C)NC(=O)[C@H](CO)NC(=O)[C@H](Cc7cnc[nH]7)NC(=O)[C@@H](NC(=O)[C@H](CC(C)C)NC(=O)[C@H](CO)NC(=O)[C@@H](NC(=O)[C@H](Cc7ccc(O)cc7)NC(=O)[C@H](CC(N)=O)NC(=O)[C@H](CC(N)=O)NC(C)=O)[C@@H](C)O)[C@@H](C)CC)[C@@H](C)CC)C(N)=O)nn6)C(C)(C)[C@@H]5CC[C@]43C)[C@@H]12 (Ac-NNYTSLIHSLIEESQNQQEKNEQELL[βAla]K(X3)-NH2) | 61.6 | > 25000 | 83.1 | > 406
2 | C=C(C)[C@@H]1CC[C@]2(C(=O)OCc3cn(CC(=O)NCCCC[C@H](NC(=O)CCNC(=O)[C@H](CC(C)C)NC(=O)[C@H](CC(C)C)NC(=O)[C@H](CCC(=O)O)NC(=O)[C@H](CCC(N)=O)NC(=O)[C@H](CCC(=O)O)NC(=O)[C@H](CC(N)=O)NC(=O)[C@H](CCCCN)NC(=O)[C@H](CCC(=O)O)NC(=O)[C@H](CCC(N)=O)NC(=O)[C@H](CCC(N)=O)NC(=O)[C@H](CC(N)=O)NC(=O)[C@H](CCC(N)=O)NC(=O)[C@H](CO)NC(=O)[C@H](CCC(=O)O)NC(=O)[C@H](CCC(=O)O)NC(=O)[C@@H](NC(=O)[C@H](CC(C)C)NC(=O)[C@H](CO)NC(=O)[C@H](Cc4cnc[nH]4)NC(=O)[C@@H](NC(=O)[C@H](CC(C)C)NC(=O)[C@H](CO)NC(=O)[C@@H](NC(=O)[C@H](Cc4ccc(O)cc4)NC(=O)[C@H](CC(N)=O)NC(=O)[C@H](CC(N)=O)NC(C)=O)[C@@H](C)O)[C@@H](C)CC)[C@@H](C)CC)C(N)=O)nn3)CC[C@]3(C)[C@H](CC[C@@H]4[C@@]5(C)CC[C@H](O)C(C)(C)[C@@H]5CC[C@]43C)[C@@H]12 (Ac-NNYTSLIHSLIEESQNQQEKNEQELL[βAla]K(X4)-NH2) | 154 | > 25000 | 135 | > 50
3 | C=C(C)[C@@H]1CC[C@]2(C(=O)OCc3cn(CC(=O)NCCCC[C@H](NC(=O)CCNC(=O)[C@H](CC(C)C)NC(=O)[C@H](CC(C)C)NC(=O)[C@H](CCC(=O)O)NC(=O)[C@H](CCC(N)=O)NC(=O)[C@H](CCC(=O)O)NC(=O)[C@H](CC(N)=O)NC(=O)[C@H](CCCCN)NC(=O)[C@H](CCC(=O)O)NC(=O)[C@H](CCC(N)=O)NC(=O)[C@H](CCC(N)=O)NC(=O)[C@H](CC(N)=O)NC(=O)[C@H](CCC(N)=O)NC(=O)[C@H](CO)NC(=O)[C@H](CCC(=O)O)NC(=O)[C@H](CCC(=O)O)NC(=O)[C@@H](NC(=O)[C@H](CC(C)C)NC(=O)[C@H](CO)NC(=O)[C@H](Cc4cnc[nH]4)NC(=O)[C@@H](NC(=O)[C@H](CC(C)C)NC(=O)[C@H](CO)NC(=O)[C@@H](NC(=O)[C@H](Cc4ccc(O)cc4)NC(=O)[C@H](CC(N)=O)NC(=O)[C@H](CC(N)=O)NC(C)=O)[C@@H](C)O)[C@@H](C)CC)[C@@H](C)CC)C(N)=O)nn3)CC[C@]3(C)[C@H](CC[C@@H]4[C@@]5(C)CC[C@H](OC(C)=O)C(C)(C)[C@@H]5CC[C@]43C)[C@@H]12 (Ac-NNYTSLIHSLIEESQNQQEKNEQELL[βAla]K(X5)-NH2) | 41.4 | > 25000 | 20.8 | > 603
